{"data": "Results pooled from the literature", "PDE5A": "cGMP-specific 3',5'-cyclic phosphodiesterase (PDE5A, Homo sapiens, UniProt O76074)", "HTR2A": "5-hydroxytryptamine receptor 2A (HTR2A, Homo sapiens, UniProt P28223)", "SIGMAR1": "Sigma non-opioid intracellular receptor 1 (SIGMAR1, Homo sapiens, UniProt Q99720)", "MALT1": "Mucosa-associated lymphoid tissue lymphoma translocation protein 1 (MALT1, Homo sapiens, UniProt Q9UDY8)", "note": "Protocols differ between the studies behind these lines."}
{"SMILES": "[H]/N=C(/N)c1ccc(NCc2nc3cc(C(=O)N(CCC(=O)O)c4ccccn4)ccc3n2C)cc1", "target": "Vitamin K-dependent protein C (PROC, Homo sapiens, UniProt P04070)", "test": "enzyme activity, inhibitor", "conditions": "2 µM", "inhibition": "43%"}
{"SMILES": "COCc1c(-c2cc3cc(C)cc(OC)c3s2)c2c(N)ncnn2c1CN1CCNC(=O)C1", "target": "PDE5A", "test": "enzyme activity, inhibitor", "conditions": "10 µM", "inhibition": "8%"}
{"SMILES": "Cn1cc(-c2cc(F)cc(N3CCn4c(cc5c4CCCC5)C3=O)c2CO)cc(Nc2ccc(N3CCN(C4COC4)CC3)cn2)c1=O", "target": "Phosphatidylinositol 4-phosphate 3-kinase C2 domain-containing subunit beta (PIK3C2B, Homo sapiens, UniProt O00750)", "test": "enzyme activity, inhibitor", "conditions": "0.1 µM", "inhibition": "10%"}
{"SMILES": "Cc1ncc(C)n2nc(/C=C/c3nc(N4CCCC4)cc(N4CCOCC4)n3)nc12", "target": "PDE5A", "test": "enzyme activity, inhibitor", "conditions": "10 µM", "inhibition": "38%"}
{"SMILES": "Cn1cc(-c2cccc(N3CCc4c(sc5c4CC(C)(C)C5)C3=O)c2CO)cc(Nc2ccncn2)c1=O", "target": "Sphingosine kinase 1 (SPHK1, Homo sapiens, UniProt Q9NYA1)", "test": "enzyme activity, inhibitor", "conditions": "1 µM", "inhibition": "5%"}
{"SMILES": "OC[C@@]12C[C@@H]1[C@@H](n1cnc3c(NC(C4CCCC4)C4CCCC4)nc(Cl)nc31)[C@H](O)[C@@H]2O", "target": "HTR2A", "test": "ligand displacement, radioligand", "conditions": "10 µM", "inhibition": "22%"}
{"SMILES": "CN(C)C(=O)COC(=O)Cc1ccc(OC(=O)c2ccc(NC(=N)N)cc2)cc1", "target": "Caspase-6 (CASP6, Homo sapiens, UniProt P55212)", "test": "enzyme activity, inhibitor", "conditions": "10 µM", "inhibition": "3%"}
{"SMILES": "CC(C)N1CCC[C@H]1CNC(=O)c1cn(C2CCCC2)c(=O)c2c1c1ccccc1n2C", "target": "SIGMAR1", "test": "ligand displacement, radioligand", "conditions": "10 µM", "inhibition": "47%"}
{"SMILES": "N=C(N)c1ccc2cc(OC(=O)c3ccc(N=C(N)N)cc3)ccc2c1", "target": "MALT1", "test": "enzyme activity, inhibitor", "conditions": "10 µM", "inhibition": "49%"}
{"SMILES": "OC[C@@]12C[C@@H]1[C@@H](n1cnc3c(NC(C4CCCC4)C4CCCC4)nc(Cl)cc31)[C@H](O)[C@@H]2O", "target": "HTR2A", "test": "ligand displacement, radioligand", "conditions": "10 µM", "inhibition": "1%"}
{"SMILES": "CC(C)[C@H](NC(=O)OCc1ccccc1)C(=O)N[C@@H](CCCN=C(N)N)C(=O)N1CCC[C@H]1C(=O)N[C@@H](CCCN=C(N)N)C(=O)CF", "target": "MALT1", "test": "enzyme activity, inhibitor", "conditions": "0.1 µM", "inhibition": "97%"}
{"SMILES": "O=C(Nc1cccnn1)N1CCN([C@@H]2CCOc3cc(C(F)(F)F)ccc32)CC1", "target": "Histamine H4 receptor (HRH4, Homo sapiens, UniProt Q9H3N8)", "test": "cell-free assay", "conditions": "20 µM", "inhibition": "4%"}
{"SMILES": "CC(C)=CCC[C@]1(C)C=Cc2c(O)c3c(c(CC=C(C)C)c2O1)O[C@]12C(=C[C@@H]4C[C@H]1C(C)(C)O[C@@]2(C/C=C(/C)C(=O)O)C4=O)C3=O", "target": "Histone-lysine N-methyltransferase EHMT1 (EHMT1, Homo sapiens, UniProt Q9H9B1)", "test": "cell-free assay", "conditions": "10 µM", "inhibition": "-8%"}
{"SMILES": "CN(CCN1CCC(OC(=O)Nc2ccccc2-c2ccccc2)CC1)C(=O)c1ccc(CN2CCC(C(N)=O)CC2)cc1", "target": "Corticotropin-releasing factor receptor 1 (Rattus norvegicus, UniProt P35353)", "test": "ligand displacement, radioligand", "conditions": "1 µM", "inhibition": "-2%"}
{"SMILES": "CCOC(=O)c1ccc(OC(=O)CCCCCNC(=N)N)cc1", "target": "MALT1", "test": "enzyme activity, inhibitor", "conditions": "10 µM", "inhibition": "46%"}
{"SMILES": "CC(C)Cn1cnc2c(N)nc3ccccc3c21", "target": "SIGMAR1", "test": "ligand displacement, radioligand", "conditions": "10 µM", "inhibition": "15%"}
{"SMILES": "C[C@H](C(=O)N[C@H]1COc2ccccc2[C@@H]1S(C)(=O)=O)c1ccc(F)cc1", "target": "PDE5A", "test": "enzyme activity, inhibitor", "conditions": "10 µM", "inhibition": "-5%"}
{"SMILES": "COc1ccc(S(=O)(=O)N2CCCCC2)cc1C", "target": "Endothelin-1 receptor (EDNRA, Homo sapiens, UniProt P25101)", "test": "ligand displacement, radioligand", "conditions": "10 µM", "inhibition": "< 30%"}
{"SMILES": "CCN(CC)CCCC[C@H](NC(=O)[C@H](CC(C)C)NC(=O)[C@H](C)NC(=O)[C@H](Cc1ccccc1)NC(=O)c1ccc(C(C)(C)C)cc1)C(=O)N[C@@H](CO)C(=O)OC", "target": "Cannabinoid receptor 1 (CNR1, Homo sapiens, UniProt P21554)", "test": "ligand displacement, radioligand", "conditions": "10 µM", "inhibition": "-13%"}
{"SMILES": "C#Cc1n[nH]c2c(-c3cn(C(C)c4ccccn4)c(=O)[nH]c3=O)cc(F)cc12 (centres unmarked)", "target": "Cytoplasmic tyrosine-protein kinase BMX (BMX, Homo sapiens, UniProt P51813)", "test": "enzyme activity, inhibitor", "conditions": "1 µM", "inhibition": "0.9%"}
